# The RNAGym collection of RNA variant scans (doi:10.1038/s41586-018-0170-7)
# B1: tRNA (parent)
# chain: GUUCCGUUGGCGUAAUGGUAACGCGUCUCCCUCCUAAGGAGAAGACUGCGGGUUCGAGUCCCGUACGGAACG
# Variants of: B1
# Test: yeast fitness, log relative to wild type (ln ratio); higher = fitter; tRNA-Arg(CCU), competitive growth, 37 C, 1 M NaCl
# Procedure, shortened: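 A combinatorial tRNA-Arg(CCU) variant library was carried on a HIS3 centromeric plasmid in BY4742 lacking the chromosomal gene, from two independent transformations. Pools grew 4 generations in SC-HIS at 30 °C, then ~6.5 generations (~26.5 h) in SC-HIS 1M NaCl at 37 °C, with three outputs per input. Variants were counted by 125 bp paired-end Illumina sequencing. Fitness is ln of each genotype's generations (OD-scaled log2 output/input frequency, inverse-variance weighted across replicates) over the wild-type's.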
row,Variant,yeast fitness (ln)
1,G1A U2G G6U A69G A70U C71U,-0.255
2,U2C A43C C46U A69G,-0.182
3,G1A U2G G6U C27U A70U,-0.265
4,G1A U2G G6U C27U A70G,-0.274
5,U2C A43C,-0.0265
6,G1A U2G G6U C66A A69G A70G C71U,-0.325
7,G1A U2G G6U C46U C66A A69G A70U C71U,-0.227
8,U2C A43C C66U A69G A70U,-0.263
9,U2C A43C C66U A69G A70G,-0.169
10,U2C A43C C46U C66U A70G C71U,-0.152
11,U2C A43C C46U,0.00393
12,U2C A43C C46U A70G C71U,0.00238
13,U2C A43C C66U A69G A70U C71U,-0.605
14,G1A U2G G6U C27U A43C C66U A69G A70G C71U,-0.491
15,G1A U2G G6U C27U A43C C66U A69G A70U,-0.611
16,G1A U2G G6U C27U A43C C66U A69G A70G,-0.337
17,U2C A43C A69G A70G C71U,-0.0143
18,G1A U2G G6U C27U A43C C66U A69G C71U,-0.764
19,G1A U2G G6U C27U C66U A70G C71U,-0.325
20,U2C A43C C66U A70U,-0.0776
21,U2C A43C C66U A70G,-0.0636
22,G1A U2G G6U C27U A43C C46U A69G A70G C71U,-0.446
23,G1A U2G G6U C27U A43C A69G C71U,-0.479
24,U2C A43C C46U A70U,-0.0182

row,Variant,yeast fitness (ln)
1,U2C A43C C46U A70G,-0.00469
2,U2C A43C C66U A69G A70G C71U,-0.23
3,G1A U2G G6U C27U C46U A69G A70G,-0.474
4,G1A U2G G6U C27U C46U A69G A70U,-0.314
5,G1A U2G G6U A43C A70G C71U,-0.323
6,G1A U2G G6U C27U C66A A70G C71U,-0.287
7,G1A U2G G6U C46U A70G C71U,-0.257
8,U2C,0.0175
9,G1A U2G G6U A43C C66A A70G C71U,-0.301
10,G1A U2G G6U C27U A43C A70G C71U,-0.588
11,U2C A43C A70U C71U,-0.102
12,G1A U2G G6U C27U A69G A70U C71U,-0.404
13,G1A U2G G6U C46U C66A A69G A70G C71U,-0.416
14,U2C C27U A43C C46U A69G,-0.0409
15,G1A U2G G6U C27U C46U C66U A69G A70G C71U,-0.339
16,G1A U2G G6U C27U C46U A69G A70G C71U,-0.35
17,G1A U2G G6U C66A A70G C71U,-0.525
18,G1A U2G G6U C46U C71U,-0.251
19,U2C A43C C46U C66U A69G C71U,-0.25
20,U2C A43C C66A A70U,-0.0829
21,U2C A43C C66A A70G,-0.0552
22,G1A U2G G6U C27U C46U A70G,-0.274
23,G1A U2G G6U C27U C46U A70U,-0.217
24,G1A U2G G6U C27U A43C C46U C71U,-0.277

row,Variant,yeast fitness (ln)
1,G1A U2G G6U C46U C66A,-0.122
2,G1A U2G G6U C46U C66U,-0.14
3,G1A U2G G6U A69G C71U,-0.224
4,G1A U2G G6U C27U A70U C71U,-0.305
5,U2C A43C C46U C66A A69G A70G C71U,-0.097
6,G1A U2G G6U C27U C46U C66A A70U C71U,-0.0752
7,G1A U2G G6U C27U A43C C46U A69G A70U C71U,-0.41
8,U2C C27U A43C C46U A69G A70G C71U,-0.0222
9,G1A U2G G6U A43C C66A C71U,-0.265
10,G1A U2G G6U C27U C66A A70U C71U,-0.168
11,G1A U2G G6U C27U A43C C46U C66A A70G C71U,-0.369
12,G1A U2G G6U A70U C71U,-0.22
13,U2C C27U A43C C46U A70U C71U,-0.0649
14,U2C C27U A43C C46U C66A,-0.0384
15,U2C A70U,-0.0103
16,U2C A70G,0.00112
17,G1A U2G G6U A43C A69G A70G,-0.277
18,G1A U2G G6U A43C A69G A70U,-0.456
19,U2C C27U A43C A69G,-0.0976
20,U2C C27U A43C C46U A70G C71U,-0.00986
21,U2C C27U A43C C46U A69G C71U,-0.118
22,G1A U2G G6U C27U C46U C66U A70U,-0.236
23,G1A U2G G6U C27U C46U C66U A70G,-0.437
24,G1A U2G G6U A43C C46U A70G C71U,-0.338

row,Variant,yeast fitness (ln)
1,G1A U2G G6U C27U C66A C71U,-0.273
2,G1A U2G G6U C27U A43C C46U C66U C71U,-0.526
3,G1A U2G G6U C27U A43C C66A A70U,-0.212
4,U2C A70U C71U,-0.0765
5,G1A U2G G6U C27U C71U,-0.358
6,U2C C27U A43C A70U,-0.152
7,U2C C27U A43C A70G,-0.0248
8,G1A U2G G6U C27U A43C C66U A69G A70U C71U,-0.54
9,U2C A43C C46U C66A A69G A70U C71U,-0.374
10,G1A U2G G6U A43C C66U A69G A70G C71U,-0.368
11,U2C A43C C66A A69G A70G,-0.186
12,G1A U2G G6U C27U C46U C66A A69G A70U C71U,-0.513
13,G1A U2G G6U C27U A43C C46U A69G C71U,-0.39
14,U2C A43C A70G C71U,-0.0158
15,G1A U2G G6U C46U A69G A70G C71U,-0.309
16,G1A U2G G6U C66A A70U C71U,-0.0122
17,G1A U2G G6U A43C C46U A69G C71U,-0.393
18,U2C A43C C66U A70U C71U,-0.424
19,U2C A43C C66A,-0.0546
20,U2C A43C C66U,-0.0874
21,G1A U2G G6U C66U C71U,-0.249
22,G1A U2G G6U C27U A43C A70G,-0.419
23,G1A U2G G6U C27U A43C A70U,-0.338
24,G1A U2G G6U A43C C71U,-0.307

row,Variant,yeast fitness (ln)
1,G1A U2G G6U C27U C66U A70U,-0.386
2,G1A U2G G6U C27U C66U A70G,-0.357
3,G1A U2G G6U A69G A70G C71U,-0.427
4,G1A U2G G6U C27U C46U C66U A69G C71U,-0.434
5,U2C A43C C66A A69G A70G C71U,-0.168
6,G1A U2G G6U A43C C66A A70U,-0.282
7,G1A U2G G6U A43C C66A A70G,-0.251
8,U2C C27U A43C C46U C66A A69G A70G,-0.0542
9,G1A U2G G6U C27U A43C C46U C66A A70U,-0.309
10,G1A U2G G6U A43C C46U C66A A69G A70G C71U,-0.378
11,G1A U2G G6U A43C C46U C66A A70G,-0.178
12,G1A U2G G6U A43C C46U C66A A70U,-0.303
13,G1A U2G G6U A69G A70U,-0.278
14,G1A U2G G6U A69G A70G,-0.183
15,G1A U2G G6U C27U A43C C46U A70U,-0.341
16,G1A U2G G6U C27U A43C C46U A70G,-0.387
17,G1A U2G G6U C27U C46U C66U A70U C71U,-0.334
18,U2C A69G A70G C71U,-0.0131
19,U2C C27U A43C A69G A70U C71U,-0.266
20,U2C C27U A43C C46U A70U,-0.14
21,U2C C27U A43C C46U A70G,-0.0098
22,G1A U2G G6U C27U A43C A69G A70G C71U,-0.449
23,U2C A43C A69G,-0.0815
24,G1A U2G G6U C27U C46U C66U A70G C71U,-0.307

row,Variant,yeast fitness (ln)
1,G1A U2G G6U C27U A43C C46U C66U A69G A70G,-0.476
2,G1A U2G G6U C27U A43C C46U C66U A69G A70U,-0.451
3,G1A U2G G6U C27U A43C C66A,-0.171
4,G1A U2G G6U A43C C46U C66A A70U C71U,-0.0885
5,U2C C27U A43C C46U A69G A70U,-0.169
6,U2C C27U A43C C46U A69G A70G,-0.0239
7,G1A U2G G6U C27U A43C C46U,-0.363
8,G1A U2G G6U C46U C66U A69G C71U,-0.466
9,U2C A43C C66U A70G C71U,-0.346
10,U2C A70G C71U,-0.013
11,G1A U2G G6A C66U A70U,-0.319
12,G1A U2G G6U A43C A69G C71U,-0.537
13,U2C A43C C46U C66U A70U C71U,-0.198
14,G1A U2G G6U C27U C66A A69G A70U C71U,-0.404
15,G1A U2G G6U C66A C71U,-0.193
16,G1A U2G G6U C27U A69G C71U,-0.274
17,G1A U2G G6U C27U A43C C46U C66U A69G A70G C71U,-0.475
18,G1A U2G G6U C27U C46U C66U C71U,-0.285
19,G1A U2G G6U A43C C46U A69G A70G C71U,-0.345
20,G1A U2G G6A C66U C71U,-0.146
21,G1A U2G G6U A43C C46U A70G,-0.235
22,G1A U2G G6U A43C C46U A70U,-0.235
23,U2C A43C C46U C66A C71U,-0.1
24,U2C A43C C46U C66U A69G A70U C71U,-0.39

row,Variant,yeast fitness (ln)
1,G1A U2G G6U A43C C66U A69G C71U,-0.437
2,G1A U2G G6U C27U A43C A70U C71U,-0.415
3,U2C C27U A43C C46U,-0.0298
4,U2C A43C C46U C66U A70U,-0.0497
5,U2C A43C C46U C66U A70G,-0.0311
6,G1A U2G G6U C27U A43C C66U C71U,-0.518
7,G1A U2G G6U C27U C46U C66A,-0.2
8,G1A U2G G6U C27U C46U C66U,-0.271
9,G1A U2G G6U C46U C66A A70G,-0.258
10,G1A U2G G6U C46U C66A A70U,-0.234
11,U2C C27U A43C A70U C71U,-0.172
12,G1A U2G G6U A43C C66U A70U,-0.284
13,G1A U2G G6U A43C C66U A70G,-0.271
14,U2C C27U A43C A69G A70G C71U,-0.0704
15,U2C A43C A70U,-0.0907
16,U2C A43C A70G,-0.00562
17,G1A U2G G6U C66U A70U,-0.211
18,G1A U2G G6U C66U A70G,-0.199
19,U2C A43C C46U C66A A70G C71U,-0.0245
20,G1A U2G G6U C27U C46U A70G C71U,-0.368
21,G1A U2G G6U C27U A43C,-0.3
22,G1A U2G G6U A43C C46U C66U A69G A70U C71U,-0.499
23,G1A U2G G6U C27U A43C C46U C66A C71U,-0.41
